From ChEMBL document CHEMBL4364301 (Eur J Med Chem, 2019)

Assays:
Assay type in all cases: functional
DU-145 [1] = test: Antiproliferative activity against human DU145 cells assessed as reduction in cell growth incubated for 96 hrs by propidium iodide based 2D monolayer assay; conditions: DU-145, 96 h
Summary of the method: (§1)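 After 24 h recovery, compound in medium or medium alone (control wells) was added at 10 half-log concentrations from 0.0032 to 100 µM, in triplicate, with at most 0.3% DMSO. After 96 h, wells were PBS-washed, stained with 7 µg/ml PI and 0.1% Triton X-100, and fluorescence read at 530/620 nm. IC50 came from a 4-parameter fit, geometric mean.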

LNCaP [2] = test: Antiproliferative activity against human LNCAP cells assessed as reduction in cell growth incubated for 96 hrs by propidium iodide based 2D monolayer assay; summary of the method: as §1
VCaP [3] = test: Antiproliferative activity against human VCaP cells assessed as reduction in cell growth incubated for 96 hrs by propidium iodide based 2D monolayer assay
Summary of the method: (§2)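 VCaP cells in RPMI 1640 with 10% FCS at 37 °C, 5% CO2, seeded 4,000–20,000 cells/well and left 24 h before dosing. Compounds from DMSO stocks were diluted in half-log steps in medium, 10 concentrations 0.0032–100 μM, triplicate wells, max 0.3% DMSO. After 96 h, cells were washed, stained with 7 μg/ml propidium iodide plus 0.1% Triton X-100 for 1–2 h at room temperature, and fluorescence read at ex 530/em 620 nm.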

VCaP [4] = test: Antiproliferative activity against human VCaP cells assessed as T/C value at 1 x 10^-2 uM incubated for 96 hrs by propidium iodide based 2D monolayer assay
Summary of the method: as §1, with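 “Cells were kept in RPMI 1640 with 25 mM HEPES, 10% FCS and gentamicin at 37 °C under 5% CO2, and plated at 4,000-20,000 cells/well. After 24” for “After 24”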

VCaP [5] = test: Antiproliferative activity against human VCaP cells assessed as T/C value at 3.2 x 10^-2 uM incubated for 96 hrs by propidium iodide based 2D monolayer assay; summary of the method: as §2
VCaP [6] = test: Antiproliferative activity against human VCaP cells assessed as T/C value at 1 x 10^-1 uM incubated for 96 hrs by propidium iodide based 2D monolayer assay
Summary of the method: as §1, with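 “Cells were kept in RPMI 1640 with 25 mM HEPES, 10% FCS and gentamicin at 37 °C under 5% CO2, and plated at 4,000-20,000 cells/well. After 24” for “After 24”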

VCaP [7] = test: Antiproliferative activity against human VCaP cells assessed as T/C value at 3.2 x 10^-1 uM incubated for 96 hrs by propidium iodide based 2D monolayer assay; summary of the method: as §2
VCaP [8] = test: Antiproliferative activity against human VCaP cells assessed as T/C value at 1 uM incubated for 96 hrs by propidium iodide based 2D monolayer assay
Summary of the method: as §1, with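 “Cells were kept in RPMI 1640 with 25 mM HEPES, 10% FCS and gentamicin at 37 °C under 5% CO2, and plated at 4,000-20,000 cells/well. After 24” for “After 24”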

VCaP [9] = test: Antiproliferative activity against human VCaP cells assessed as T/C value at 3.2 uM incubated for 96 hrs by propidium iodide based 2D monolayer assay
Summary of the method: as §1, with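 “Cells were kept in RPMI 1640 with 25 mM HEPES, 10% FCS and gentamicin at 37 °C under 5% CO2, and plated at 4,000-20,000 cells/well. After 24” for “After 24”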

VCaP [10] = test: Antiproliferative activity against human VCaP cells assessed as T/C value at 1 x 10^2 uM incubated for 96 hrs by propidium iodide based 2D monolayer assay
Summary of the method: as §1, with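 “Cells were kept in RPMI 1640 with 25 mM HEPES, 10% FCS and gentamicin at 37 °C under 5% CO2, and plated at 4,000-20,000 cells/well. After 24” for “After 24”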

LNCaP [11] = test: Antiproliferative activity against human LNCAP cells assessed as T/C value at 1 x 10^-2 uM incubated for 96 hrs by propidium iodide based 2D monolayer assay
Summary of the method: as §1, with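 “Cells were kept in RPMI 1640 with 25 mM HEPES, 10% FCS and gentamicin at 37 °C under 5% CO2, and plated at 4,000-20,000 cells/well. After 24” for “After 24”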

LNCaP [12] = test: Antiproliferative activity against human LNCAP cells assessed as T/C value at 3.2 x 10^-2 uM incubated for 96 hrs by propidium iodide based 2D monolayer assay
Summary of the method: as §1, with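 “Cells were kept in RPMI 1640 with 25 mM HEPES, 10% FCS and gentamicin at 37 °C under 5% CO2, and plated at 4,000-20,000 cells/well. After 24” for “After 24”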

LNCaP [13] = test: Antiproliferative activity against human LNCAP cells assessed as T/C value at 3.2 x 10^-1 uM incubated for 96 hrs by propidium iodide based 2D monolayer assay
Summary of the method: as §1, with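 “Cells were kept in RPMI 1640 with 25 mM HEPES, 10% FCS and gentamicin at 37 °C under 5% CO2, and plated at 4,000-20,000 cells/well. After 24” for “After 24”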

LNCaP [14] = test: Antiproliferative activity against human LNCAP cells assessed as T/C value at 1 uM incubated for 96 hrs by propidium iodide based 2D monolayer assay
Summary of the method: as §1, with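 “Cells were kept in RPMI 1640 with 25 mM HEPES, 10% FCS and gentamicin at 37 °C under 5% CO2, and plated at 4,000-20,000 cells/well. After 24” for “After 24”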

LNCaP [15] = test: Antiproliferative activity against human LNCAP cells assessed as T/C value at 3.2 uM incubated for 96 hrs by propidium iodide based 2D monolayer assay
Summary of the method: as §1, with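 “Cells were kept in RPMI 1640 with 25 mM HEPES, 10% FCS and gentamicin at 37 °C under 5% CO2, and plated at 4,000-20,000 cells/well. After 24” for “After 24”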

LNCaP [16] = test: Antiproliferative activity against human LNCAP cells assessed as T/C value at 1 x 10^1 uM incubated for 96 hrs by propidium iodide based 2D monolayer assay
Summary of the method: as §1, with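 “Cells were kept in RPMI 1640 with 25 mM HEPES, 10% FCS and gentamicin at 37 °C under 5% CO2, and plated at 4,000-20,000 cells/well. After 24” for “After 24”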

CWR22R [17] = test: Antiproliferative activity against human 22Rv1 cells assessed as T/C value at 3.2 x 10^-3 uM incubated for 96 hrs by propidium iodide based 2D monolayer assay
Summary of the method: as §1, with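 “Cells were kept in RPMI 1640 with 25 mM HEPES, 10% FCS and gentamicin at 37 °C under 5% CO2, and plated at 4,000-20,000 cells/well. After 24” for “After 24”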

CWR22R [18] = test: Antiproliferative activity against human 22Rv1 cells assessed as T/C value at 1 x 10^-2 uM incubated for 96 hrs by propidium iodide based 2D monolayer assay
Summary of the method: as §1, with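 “Cells were kept in RPMI 1640 with 25 mM HEPES, 10% FCS and gentamicin at 37 °C under 5% CO2, and plated at 4,000-20,000 cells/well. After 24” for “After 24”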

CWR22R [19] = test: Antiproliferative activity against human 22Rv1 cells assessed as T/C value at 1 x 10^-1 uM incubated for 96 hrs by propidium iodide based 2D monolayer assay
Summary of the method: as §1, with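 “Cells were kept in RPMI 1640 with 25 mM HEPES, 10% FCS and gentamicin at 37 °C under 5% CO2, and plated at 4,000-20,000 cells/well. After 24” for “After 24”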

CWR22R [20] = test: Antiproliferative activity against human 22Rv1 cells assessed as T/C value at 3.2 x 10^-1 uM incubated for 96 hrs by propidium iodide based 2D monolayer assay
Summary of the method: as §1, with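 “Cells were kept in RPMI 1640 with 25 mM HEPES, 10% FCS and gentamicin at 37 °C under 5% CO2, and plated at 4,000-20,000 cells/well. After 24” for “After 24”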

CWR22R [21] = test: Antiproliferative activity against human 22Rv1 cells assessed as T/C value at 1 uM incubated for 96 hrs by propidium iodide based 2D monolayer assay
Summary of the method: as §1, with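 “Cells were kept in RPMI 1640 with 25 mM HEPES, 10% FCS and gentamicin at 37 °C under 5% CO2, and plated at 4,000-20,000 cells/well. After 24” for “After 24”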

CWR22R [22] = test: Antiproliferative activity against human 22Rv1 cells assessed as T/C value at 3.2 uM incubated for 96 hrs by propidium iodide based 2D monolayer assay
Summary of the method: as §1, with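 “Cells were kept in RPMI 1640 with 25 mM HEPES, 10% FCS and gentamicin at 37 °C under 5% CO2, and plated at 4,000-20,000 cells/well. After 24” for “After 24”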

CWR22R [23] = test: Antiproliferative activity against human 22Rv1 cells assessed as T/C value at 1 x 10^1 uM incubated for 96 hrs by propidium iodide based 2D monolayer assay
Summary of the method: as §1, with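 “Cells were kept in RPMI 1640 with 25 mM HEPES, 10% FCS and gentamicin at 37 °C under 5% CO2, and plated at 4,000-20,000 cells/well. After 24” for “After 24”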

CWR22R [24] = test: Antiproliferative activity against human 22Rv1 cells assessed as T/C value at 1 x 10^2 uM incubated for 96 hrs by propidium iodide based 2D monolayer assay
Summary of the method: as §1, with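 “Cells were kept in RPMI 1640 with 25 mM HEPES, 10% FCS and gentamicin at 37 °C under 5% CO2, and plated at 4,000-20,000 cells/well. After 24” for “After 24”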

DU-145 [25] = test: Antiproliferative activity against human DU145 cells assessed as T/C value at 3.2 x 10^-3 uM incubated for 96 hrs by propidium iodide based 2D monolayer assay; summary of the method: as §1
DU-145 [26] = test: Antiproliferative activity against human DU145 cells assessed as T/C value at 3.2 x 10^-2 uM incubated for 96 hrs by propidium iodide based 2D monolayer assay; summary of the method: as §1
DU-145 [27] = test: Antiproliferative activity against human DU145 cells assessed as T/C value at 1 x 10^-1 uM incubated for 96 hrs by propidium iodide based 2D monolayer assay; summary of the method: as §1
DU-145 [28] = test: Antiproliferative activity against human DU145 cells assessed as T/C value at 3.2 x 10^-1 uM incubated for 96 hrs by propidium iodide based 2D monolayer assay; summary of the method: as §1
DU-145 [29] = test: Antiproliferative activity against human DU145 cells assessed as T/C value at 1 uM incubated for 96 hrs by propidium iodide based 2D monolayer assay; summary of the method: as §1
DU-145 [30] = test: Antiproliferative activity against human DU145 cells assessed as T/C value at 3.2 uM incubated for 96 hrs by propidium iodide based 2D monolayer assay
Summary of the method: as §1, with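 “Cells were kept in RPMI 1640 with 25 mM HEPES, 10% FCS and gentamicin at 37 °C under 5% CO2, and plated at 4,000-20,000 cells/well. After 24” for “After 24”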

DU-145 [31] = test: Antiproliferative activity against human DU145 cells assessed as T/C value at 1 x 10^1 uM incubated for 96 hrs by propidium iodide based 2D monolayer assay; summary of the method: as §1
DU-145 [32] = test: Antiproliferative activity against human DU145 cells assessed as T/C value at 1 x 10^2 uM incubated for 96 hrs by propidium iodide based 2D monolayer assay
Summary of the method: as §1, with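 “Cells were kept in RPMI 1640 with 25 mM HEPES, 10% FCS and gentamicin at 37 °C under 5% CO2, and plated at 4,000-20,000 cells/well. After 24” for “After 24”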

## CC(O)(COc1ccc(S(F)(F)(F)(F)F)cc1)C(=O)Nc1cc(C(F)(F)F)cc(C(F)(F)F)c1 (racemic)
DU-145 [1]
  IC50: 6.5 µM
  IC70: 7.99 µM
LNCaP [2]
  IC50: 1.9 µM
  IC70: 2.45 µM
VCaP [3]
  IC50: 2.4 µM
  IC70: 3.22 µM
VCaP [4]
  T/C: 102%
VCaP [5]
  T/C: 96%
VCaP [6]
  T/C: 107%
VCaP [7]
  T/C: 91%
VCaP [8]
  T/C: 98%
VCaP [9]
  T/C: 30%
VCaP [10]
  T/C: 6%
LNCaP [11]
  T/C: 92%
LNCaP [12]
  T/C: 99%
LNCaP [13]
  T/C: 97%
LNCaP [14]
  T/C: 89%
LNCaP [15]
  T/C: 15%
LNCaP [16]
  T/C: 8%
CWR22R [17]
  T/C: 102%
CWR22R [18]
  T/C: 106%
CWR22R [19]
  T/C: 106%
CWR22R [20]
  T/C: 110%
CWR22R [21]
  T/C: 109%
CWR22R [22]
  T/C: 52%
CWR22R [23]
  T/C: 13%
CWR22R [24]
  T/C: 4%
DU-145 [25]
  T/C: 103%
DU-145 [26]
  T/C: 106%
DU-145 [27]
  T/C: 109%
DU-145 [28]
  T/C: 115%
DU-145 [29]
  T/C: 117%
DU-145 [30]
  T/C: 104%
DU-145 [31]
  T/C: 16%
DU-145 [32]
  T/C: 1%
